Experimental data taken from ChEMBL document CHEMBL1821590, “Novel dihydropyrimidines and its pyrazole derivatives: synthesis and pharmacological screening” (Eur J Med Chem, 2011).
≈ marks a conversion by molar mass, not a printed value.

Assays:
Type in all cases: functional
[1] = Antiinflammatory activity assessed as inhibition of albumin denaturation at 100 ug/ml by UV-visible spectrophotometry
Outline: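 Compounds dissolved in minimal DMF, diluted in PBS pH 7.4 (final DMF <2.5%). 1 mL test solution (100 µg/mL) plus 1 mL 1% albumin in PBS, 15 min at 27 ± 1 °C, then heated 10 min at 60 ± 1 °C. After cooling, turbidity read at 660 nm. % inhibition = [(Vt/Vc) − 1] × 100 against a no-drug control. Triplicate, averaged. Diclofenac standard.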

Candida albicans [2] = assay: Antimicrobial activity against Candida albicans at 50 ug/ml by paper disc method; details: read-out: IZ
Outline: (§1)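 Paper disc method against A. niger and C. albicans, with compounds at 25, 50 and 100 µg/mL. Amphotericin-B as standard.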

Metaphire posthuma [3] = assay: Anthelmintic activity against Pheretima posthuma assessed as time taken for complete parasite paralysis at 0.1% w/v
Outline: (§2)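 Earthworms (Pheretima posthuma) exposed to test solutions at 0.1, 0.2 and 0.5% w/v; time in minutes to complete paralysis (worms motionless) recorded. Albendazole as standard. Mean of three determinations ± S.D.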

[4] = Antioxidant activity assessed as potassium ferricyanide ion reducing power after 20 mins
Outline: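 Oyaizu method. Samples or ascorbic acid in DMF (12.5–100 µg/mL) mixed with 0.2 M phosphate buffer pH 6.6 and 1% potassium ferricyanide, 20 min at 50 °C. 10% TCA added, centrifuged. Supernatant mixed with water and 0.1% FeCl3, read at 700 nm. % = [(Vt/Vc) − 1] × 100. IC50 derived.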

Aspergillus niger [5] = assay: Antimicrobial activity against Aspergillus niger at 100 ug/ml by paper disc method; details: read-out: IZ; outline: as §1
Metaphire posthuma [6] = assay: Anthelmintic activity against Pheretima posthuma assessed as time taken for parasite death at 0.5% w/v
Outline: (§3)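 Earthworms (Pheretima posthuma, spelled Perituma posthuma in text) exposed to test compounds at 0.1, 0.2 and 0.5% w/v. Albendazole served as standard, with an untreated control. Paralysis was recorded as the time until worms became motionless, then time to death was recorded, in minutes. Each value is the mean of three determinations with S.D.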

Pseudomonas aeruginosa [7] = assay: Antimicrobial activity against Pseudomonas aeruginosa at 50 ug/ml by agar plate diffusion technique; details: read-out: IZ
Outline: (§4)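 Agar plate diffusion against E. coli, P. aeruginosa, S. aureus and B. subtilis, with compounds at 25, 50 and 100 µg/mL. Streptomycin as standard.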

Pseudomonas aeruginosa [8] = assay: Antimicrobial activity against Pseudomonas aeruginosa at 100 ug/ml by agar plate diffusion technique; details: read-out: IZ; outline: as §4
Candida albicans [9] = assay: Antimicrobial activity against Candida albicans at 100 ug/ml by paper disc method; details: read-out: IZ; outline: as §1
Aspergillus niger [10] = assay: Antimicrobial activity against Aspergillus niger at 50 ug/ml by paper disc method; details: read-out: IZ; outline: as §1
[11] = Antioxidant activity assessed as nitric oxide radical scavenging activity after 150 mins
Outline: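 10 mM sodium nitroprusside (4 mL), PBS pH 7.4 (1 mL) and sample or ascorbic acid in DMSO (1 mL, 12.5–100 µg/mL), incubated 150 min at 25 °C. Nitrite detected with sulphanilic acid (5 min) then naphthylethylenediamine (30 min, diffused light). Read at […]. Triplicate. % inhibition = [1 − (Vt/Vc)] × 100. IC50 derived from it.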

Bacillus subtilis [12] = assay: Antimicrobial activity against Bacillus subtilis at 50 ug/ml by agar plate diffusion technique; details: read-out: IZ; outline: as §4
Escherichia coli [13] = assay: Antimicrobial activity against Escherichia coli at 50 ug/ml by agar plate diffusion technique; details: read-out: IZ; outline: as §4
Bacillus subtilis [14] = assay: Antimicrobial activity against Bacillus subtilis at 25 ug/ml by agar plate diffusion technique; details: read-out: IZ; outline: as §4
Metaphire posthuma [15] = assay: Anthelmintic activity against Pheretima posthuma assessed as time taken for complete parasite paralysis at 0.2% w/v; outline: as §2
Metaphire posthuma [16] = assay: Anthelmintic activity against Pheretima posthuma assessed as time taken for parasite death at 0.1% w/v; outline: as §3
Metaphire posthuma [17] = assay: Anthelmintic activity against Pheretima posthuma assessed as time taken for parasite death at 0.2% w/v; outline: as §3
Escherichia coli [18] = assay: Antimicrobial activity against Escherichia coli at 100 ug/ml by agar plate diffusion technique; details: read-out: IZ; outline: as §4
Metaphire posthuma [19] = assay: Anthelmintic activity against Pheretima posthuma assessed as time taken for complete parasite paralysis at 0.5% w/v; outline: as §2
Aspergillus niger [20] = assay: Antimicrobial activity against Aspergillus niger at 25 ug/ml by paper disc method; details: read-out: IZ; outline: as §1
Pseudomonas aeruginosa [21] = assay: Antimicrobial activity against Pseudomonas aeruginosa at 25 ug/ml by agar plate diffusion technique; details: read-out: IZ; outline: as §4
Candida albicans [22] = assay: Antimicrobial activity against Candida albicans at 25 ug/ml by paper disc method; details: read-out: IZ; outline: as §1
[23] = Antioxidant activity assessed as inhibition of lipid peroxidation using egg lecithin liposomes incubated for 1 hr
Outline: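 Egg lecithin (3 mg/mL, phosphate buffer pH 7.4) sonicated 10 min to form liposomes. Sample or ascorbic acid (12.5–100 µg/mL) added. Peroxidation induced with FeCl3 and L-ascorbic acid, 1 h at 37 °C. Stopped with HCl/TCA/TBA/BHA, boiled 15 min, centrifuged, supernatant read at 532 nm. Triplicate. % inhibition vs control. IC50 derived.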

Escherichia coli [24] = assay: Antimicrobial activity against Escherichia coli at 25 ug/ml by agar plate diffusion technique; details: read-out: IZ; outline: as §4
[25] = Antioxidant activity assessed as hydrogen peroxide scavenging activity after 10 mins
Outline: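 H2O2 (20 mM) in PBS pH 7.4. 1 mL of sample or ascorbic acid in methanol (12.5–100 µg/mL) added to 2 mL H2O2 solution. A230 read after 10 min. % inhibition = [1 − (Vt/Vc)] × 100. Triplicate, averaged. IC50 derived from % inhibition across concentrations.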

Bacillus subtilis [26] = assay: Antimicrobial activity against Bacillus subtilis at 100 ug/ml by agar plate diffusion technique; details: read-out: IZ; outline: as §4
Staphylococcus aureus [27] = assay: Antimicrobial activity against Staphylococcus aureus at 50 ug/ml by agar plate diffusion technique; details: read-out: IZ; outline: as §4
Staphylococcus aureus [28] = assay: Antimicrobial activity against Staphylococcus aureus at 100 ug/ml by agar plate diffusion technique; details: read-out: IZ; outline: as §4
Staphylococcus aureus [29] = assay: Antimicrobial activity against Staphylococcus aureus at 25 ug/ml by agar plate diffusion technique; details: read-out: IZ; outline: as §4

Structure (SMILES) | inhibition [1] | zone of inhibition at 50 µg/mL (Candida albicans [2]) | Time (Metaphire posthuma [3]) | IC50 [4] | zone of inhibition at 100 µg/mL (Aspergillus niger [5]) | Time (Metaphire posthuma [6]) | zone of inhibition at 100 µg/mL (Candida albicans [9]) | zone of inhibition at 50 µg/mL (Aspergillus niger [10]) | IC50 [11] | zone of inhibition at 50 µg/mL (Bacillus subtilis [12]) | zone of inhibition at 25 µg/mL (Bacillus subtilis [14]) | Time (Metaphire posthuma [15]) | Time (Metaphire posthuma [16]) | Time (Metaphire posthuma [17]) | Time (Metaphire posthuma [19]) | zone of inhibition at 25 µg/mL (Aspergillus niger [20]) | zone of inhibition at 25 µg/mL (Candida albicans [22]) | IC50 [23] | IC50 [25] | zone of inhibition at 100 µg/mL (Bacillus subtilis [26]) | also measured
O=C(O)Cc1ccccc1Nc1c(Cl)cccc1Cl | 83.3% | – | – | – | – | – | – | – | – | – | – | – | – | – | – | – | – | – | – | – | –
Cn1c(NN)nc(-c2cccc(O)c2O)c(C#N)c1=O | 28.8% | 13.8 mm | 52.22 min | 34 µg/mL (≈ 124 µM) | 15 mm | 60.27 min | 18.7 mm | 8.44 mm | 44 µg/mL (≈ 161 µM) | 14.5 mm | 11.5 mm | 48.56 min | 66.22 min | 63.98 min | 45.65 min | 7.06 mm | 9.35 mm | 31 µg/mL (≈ 113 µM) | 29 µg/mL (≈ 106 µM) | 22.1 mm | zone of inhibition at 50 µg/mL (Pseudomonas aeruginosa [7]): 10.1 mm; zone of inhibition at 100 µg/mL (Pseudomonas aeruginosa [8]): 12.9 mm; zone of inhibition at 50 µg/mL (Escherichia coli [13]): 8.16 mm; zone of inhibition at 100 µg/mL (Escherichia coli [18]): 10.2 mm; zone of inhibition at 25 µg/mL (Pseudomonas aeruginosa [21]): 8.1 mm; zone of inhibition at 25 µg/mL (Escherichia coli [24]): 8.72 mm
Cn1c(NN)nc(-c2ccco2)c(C#N)c1=O | 36.6% | 10.2 mm | 43.73 min | 64 µg/mL (≈ 277 µM) | 17.6 mm | 50.98 min | 16 mm | 10.1 mm | 65 µg/mL (≈ 281 µM) | 13.3 mm | 10.8 mm | 40.73 min | 61.58 min | 57.48 min | 37.52 min | 9.82 mm | 8.26 mm | 78 µg/mL (≈ 337 µM) | 58 µg/mL (≈ 251 µM) | 14.2 mm | zone of inhibition at 50 µg/mL (Staphylococcus aureus [27]): 10.5 mm; zone of inhibition at 100 µg/mL (Staphylococcus aureus [28]): 12.2 mm; zone of inhibition at 25 µg/mL (Staphylococcus aureus [29]): 8.02 mm
CCCSc1ccc2[nH]c(NC(=O)OC)nc2c1 [ALBENDAZOLE] | – | – | 50.38 min | – | – | 53.34 min | – | – | – | – | – | 35.58 min | 60.36 min | 55.25 min | 30.57 min | – | – | – | – | – | –
O=C1O[C@H]([C@@H](O)CO)C(O)=C1O [ASCORBIC ACID] | – | – | – | 31 µg/mL (≈ 176 µM) | – | – | – | – | 47 µg/mL (≈ 267 µM) | – | – | – | – | – | – | – | – | 26 µg/mL (≈ 148 µM) | 33 µg/mL (≈ 187 µM) | – | –
